Measurements reported in ChEMBL document CHEMBL3297648, “Diterpenoids from the Chinese liverwort Heteroscyphus tener and their antiproliferative effects” (J Nat Prod, 2014).
Active and inactive are the calls of the source. No cut-off for these calls is given here.

Assays:
[1] = test system: PC-3; test: Induction of apoptosis in human PC3 cells at 20 uM by Annexin V-FITC/propidium iodide staining based flow cytometry; assay type: functional, cell-based; details: TDE = time-dependent effect
Outline: (§1)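 Cells seeded in 6-well plates for 24 h, then given 20 μM for the stated times. Cells were trypsinized, PBS-washed, stained with annexin V-FITC/PI, and analysed immediately by flow cytometry. Means ± SD of three independent experiments; Student's t test against untreated control.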

[2] = molecular target: Serine/threonine-protein kinase ATR (Homo sapiens) (UniProt Q13535); test: Activation of ATR in human PC3 cells assessed as ChK1 phosphorylation at Ser296 at 20 uM after 12 hrs by western blot analysis; assay type: cell-based; details: PC-3
Outline: (§2)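 Cells treated at 20 μM for various times, lysed in RIPA buffer with protease/phosphatase inhibitors, protein quantified by BCA. Equal protein run on 12% SDS-PAGE, transferred to nitrocellulose, blocked 1 h in 5% milk/TBST, primary antibodies overnight at 4 °C, secondary 1:2000 for 45 min, ECL detection on film. GAPDH used as loading control.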

[3] = test system: DU-145; test: Cell cycle arrest at G0/G1 phase in human DU145 cells after 24 hrs by propidium iodide staining based flow cytometry; assay type: functional
[4] = Cell cycle arrest in human PC3 cells assessed as accumulation at S phase at 10 uM after 24 hrs by propidium iodide staining based flow cytometry (reference value: 22.07%); assay type: functional; details: PC-3
[5] = Decrease in BRCA1 protein expression in human PC3 cells at 20 uM after 2 to 48 hrs by western blot analysis; assay type: functional, cell-based; details: PC-3; outline: as §2
[6] = test system: PC-3; test: Induction of apoptosis in human PC3 cells assessed as necrotic cells at 20 uM after 12 hrs by Annexin V-FITC/propidium iodide staining based flow cytometry (reference value: 0.98%); assay type: functional; outline: as §1
[7] = test system: DU-145; test: Induction of apoptosis in human DU145 cells assessed as cleaved caspase-3 level at 20 uM after 12 hrs by western blot analysis; assay type: functional, cell-based
Outline: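 Cells exposed to 20 μM for the stated times. Lysis in RIPA plus protease inhibitors, BCA protein assay, equal protein on 12% SDS-PAGE, transfer to nitrocellulose. Blocking in 5% milk/TBST 1 h; primary antibodies overnight at 4 °C; secondary 1:2000 for 45 min; ECL detection. GAPDH served as loading control.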

[8] = test system: PC-3; test: Induction of apoptosis in human PC3 cells assessed as late apoptotic cells at 20 uM after 24 hrs by Annexin V-FITC/propidium iodide staining based flow cytometry (reference value: 7.92%); assay type: functional; outline: as §1
[9] = Cell cycle arrest in human PC3 cells assessed as accumulation at G0/G1 phase at 10 uM after 24 hrs by propidium iodide staining based flow cytometry (reference value: 66.57%); assay type: functional; details: PC-3
[10] = test system: DU-145; test: Induction of ROS generation in human DU145 cells at 20 uM measured up to 6 hrs by DCFH-DA staining based flow cytometry; assay type: functional, cell-based
Outline: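 Cells exposed to 20 μM for the indicated times, then loaded with 10 μM DCFH-DA for 30 min at 37 °C. Washed, resuspended in PBS and read at once by flow cytometry. ROS expressed as ratio relative to untreated control.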

[11] = test system: DU-145; test: Cell cycle arrest in human DU145 cells assessed as accumulation at subG1 phase at 10 uM after 24 hrs by propidium iodide staining based flow cytometry (reference value: 0.28%); assay type: functional
[12] = test system: DU-145; test: Cell cycle arrest in human DU145 cells assessed as accumulation at G0/G1 phase at 20 uM after 24 hrs by propidium iodide staining based flow cytometry (reference value: 63.34%); assay type: functional
[13] = test system: DU-145; test: Induction of apoptosis in human DU145 cells assessed as necrotic cells at 20 uM after 8 hrs by Annexin V-FITC/propidium iodide staining based flow cytometry (reference value: 0.21%); assay type: functional; outline: as §1
[14] = test system: DU-145; test: Induction of apoptosis in human DU145 cells assessed as increase in caspase-3 activity using Ac-DEVD-AMC as substrate at 20 uM by fluorometric method; assay type: functional, cell-based; details: TDE = time-dependent effect
Outline: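 Cells treated with 20 μM for the stated times. Pellets lysed on ice 15 min, spun at 14 000g for 15 min at 4 °C. Supernatant assayed in buffer containing CHAPS, 10% glycerol, 2 mM EDTA, 5 mM DTT for 2 h at 37 °C. Fluorescence read at ex 380/em 440 nm.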

[15] = Cell cycle arrest in human PC3 cells assessed as accumulation at G0/G1 phase at 20 uM after 24 hrs by propidium iodide staining based flow cytometry (reference value: 66.57%); assay type: functional; details: PC-3
[16] = Decrease in cyclin D1 protein expression in human PC3 cells by western blot analysis; assay type: functional, cell-based; details: PC-3, TDE = time-dependent effect
Outline: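 Western blot of cyclin D1, cyclin E, Cdk4 and p21 in PC3 and DU145 lysates. Lysis in RIPA buffer plus protease inhibitors, BCA quantification, 12% SDS-PAGE, nitrocellulose transfer, milk block, primaries overnight at 4 °C, secondary 1:2000 for 45 min, ECL read-out. GAPDH served as loading control.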

[17] = test system: DU-145; test: Induction of apoptosis in human DU145 cells assessed as late apoptotic cells at 20 uM after 4 hrs by Annexin V-FITC/propidium iodide staining based flow cytometry (reference value: 1.53%); assay type: functional; outline: as §1
[18] = test system: DU-145; test: Induction of ROS generation in human DU145 cells at 20 uM pretreated for 1 hr with 5 mM antioxidant NAC measured after 24 hrs by DCFH-DA staining based flow cytometry; assay type: functional, cell-based
Outline: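 Cells in RPMI 1640 with 10% FBS, 5% CO2, 37 °C, treated at 50−70% confluence (DMSO vehicle). After exposure, cells were loaded with 10 μM DCFH-DA for 30 min at 37 °C, washed, resuspended in PBS, and read at once by flow cytometry. For NAC runs, cells got 5 mM NAC 1 h before compound. ROS reported as ratio relative to untreated control.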

[19] = test system: DU-145; test: Induction of apoptosis in human DU145 cells assessed as late apoptotic cells at 20 uM after 12 hrs by Annexin V-FITC/propidium iodide staining based flow cytometry (reference value: 1.53%); assay type: functional; outline: as §1
[20] = test system: PC-3; test: Induction of apoptosis in human PC3 cells assessed as early apoptotic cells at 20 uM after 12 hrs by Annexin V-FITC/propidium iodide staining based flow cytometry (reference value: 0.79%); assay type: functional; outline: as §1
[21] = Cell cycle arrest in human PC3 cells assessed as accumulation at subG1 phase at 10 uM after 24 hrs by propidium iodide staining based flow cytometry (reference value: 0.13%); assay type: functional; details: PC-3
[22] = test system: DU-145; test: Induction of apoptosis in human DU145 cells assessed as early apoptotic cells at 20 uM after 4 hrs by Annexin V-FITC/propidium iodide staining based flow cytometry (reference value: 1.60%); assay type: functional; outline: as §1
[23] = test system: DU-145; test: Cell cycle arrest in human DU145 cells assessed as accumulation at G2/M phase at 10 uM after 24 hrs by propidium iodide staining based flow cytometry (reference value: 10.44%); assay type: functional

Serine/threonine-protein kinase ATR (Homo sapiens), sequence (Q13535 whole entry, looked up): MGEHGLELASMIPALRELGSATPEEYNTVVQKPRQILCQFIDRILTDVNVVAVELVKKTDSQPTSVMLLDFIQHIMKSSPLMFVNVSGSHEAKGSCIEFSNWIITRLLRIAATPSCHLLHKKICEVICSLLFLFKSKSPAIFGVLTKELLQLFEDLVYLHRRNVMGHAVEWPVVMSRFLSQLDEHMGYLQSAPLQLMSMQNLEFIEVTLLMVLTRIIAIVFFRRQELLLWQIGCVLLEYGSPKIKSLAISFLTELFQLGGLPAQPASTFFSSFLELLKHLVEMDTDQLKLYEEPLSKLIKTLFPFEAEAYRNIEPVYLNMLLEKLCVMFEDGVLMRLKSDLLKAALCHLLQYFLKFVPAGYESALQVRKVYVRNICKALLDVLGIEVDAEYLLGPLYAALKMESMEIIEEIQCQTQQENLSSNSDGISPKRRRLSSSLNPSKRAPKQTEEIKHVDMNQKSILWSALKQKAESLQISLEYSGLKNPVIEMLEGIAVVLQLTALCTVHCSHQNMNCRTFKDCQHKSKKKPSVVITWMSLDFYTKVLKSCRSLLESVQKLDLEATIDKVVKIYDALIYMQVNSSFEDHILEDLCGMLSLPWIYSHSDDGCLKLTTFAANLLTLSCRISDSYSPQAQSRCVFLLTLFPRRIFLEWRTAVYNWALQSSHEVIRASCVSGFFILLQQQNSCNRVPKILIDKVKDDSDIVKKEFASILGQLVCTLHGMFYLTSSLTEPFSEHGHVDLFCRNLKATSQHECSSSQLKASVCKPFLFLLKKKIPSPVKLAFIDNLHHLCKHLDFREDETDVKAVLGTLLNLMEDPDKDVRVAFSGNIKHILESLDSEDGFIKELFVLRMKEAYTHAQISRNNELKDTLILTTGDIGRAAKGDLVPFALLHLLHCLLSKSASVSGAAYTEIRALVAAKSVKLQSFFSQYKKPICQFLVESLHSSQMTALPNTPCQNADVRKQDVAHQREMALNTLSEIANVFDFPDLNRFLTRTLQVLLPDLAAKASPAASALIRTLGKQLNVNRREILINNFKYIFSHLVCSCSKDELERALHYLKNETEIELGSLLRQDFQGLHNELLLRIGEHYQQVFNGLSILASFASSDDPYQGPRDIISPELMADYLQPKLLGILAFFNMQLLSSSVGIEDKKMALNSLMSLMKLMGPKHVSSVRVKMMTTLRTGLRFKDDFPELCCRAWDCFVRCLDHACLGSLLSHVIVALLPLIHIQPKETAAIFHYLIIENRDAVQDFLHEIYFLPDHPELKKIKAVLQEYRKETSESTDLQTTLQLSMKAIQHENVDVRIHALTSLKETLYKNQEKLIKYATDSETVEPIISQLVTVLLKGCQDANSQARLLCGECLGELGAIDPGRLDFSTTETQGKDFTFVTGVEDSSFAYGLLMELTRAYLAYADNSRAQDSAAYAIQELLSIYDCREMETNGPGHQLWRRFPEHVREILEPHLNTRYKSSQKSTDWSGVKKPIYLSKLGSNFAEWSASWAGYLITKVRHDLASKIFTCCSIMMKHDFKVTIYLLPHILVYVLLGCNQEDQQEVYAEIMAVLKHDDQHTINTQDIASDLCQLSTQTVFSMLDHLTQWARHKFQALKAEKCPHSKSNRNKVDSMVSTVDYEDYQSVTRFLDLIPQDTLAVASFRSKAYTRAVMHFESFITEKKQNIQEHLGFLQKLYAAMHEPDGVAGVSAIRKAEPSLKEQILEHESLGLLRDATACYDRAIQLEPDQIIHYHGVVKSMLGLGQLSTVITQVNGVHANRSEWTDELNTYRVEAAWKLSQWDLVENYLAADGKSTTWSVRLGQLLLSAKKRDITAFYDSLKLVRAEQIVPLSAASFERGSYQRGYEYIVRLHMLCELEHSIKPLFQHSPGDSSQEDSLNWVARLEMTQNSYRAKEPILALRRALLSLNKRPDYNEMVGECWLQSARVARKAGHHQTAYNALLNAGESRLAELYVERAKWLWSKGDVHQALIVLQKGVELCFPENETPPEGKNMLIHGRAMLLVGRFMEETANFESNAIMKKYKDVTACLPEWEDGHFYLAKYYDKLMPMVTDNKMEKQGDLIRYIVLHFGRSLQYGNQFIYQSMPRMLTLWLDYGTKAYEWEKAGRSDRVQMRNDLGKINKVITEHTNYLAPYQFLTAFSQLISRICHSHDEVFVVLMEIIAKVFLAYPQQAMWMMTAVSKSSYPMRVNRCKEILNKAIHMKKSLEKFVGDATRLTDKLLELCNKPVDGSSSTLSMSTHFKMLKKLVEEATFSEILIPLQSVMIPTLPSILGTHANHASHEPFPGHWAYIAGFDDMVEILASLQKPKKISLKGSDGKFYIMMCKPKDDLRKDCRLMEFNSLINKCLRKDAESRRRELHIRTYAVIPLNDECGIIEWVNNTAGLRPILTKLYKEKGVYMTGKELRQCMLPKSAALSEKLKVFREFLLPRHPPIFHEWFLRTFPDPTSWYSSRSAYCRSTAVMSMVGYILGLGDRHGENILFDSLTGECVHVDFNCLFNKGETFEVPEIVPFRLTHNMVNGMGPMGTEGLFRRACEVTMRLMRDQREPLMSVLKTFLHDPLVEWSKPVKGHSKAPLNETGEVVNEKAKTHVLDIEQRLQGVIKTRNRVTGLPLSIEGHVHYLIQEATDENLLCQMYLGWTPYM

Activity [2]: Active
Structure (SMILES): C=C[C@@](C)(O)CC[C@@H]1C(C)=CC[C@@H]2C(C)(C)CCC[C@@]12C
Activity [1]: tde
Activity [3]: Dose-dependent effect
Activity [4]: 13.9%
inhibition [5]: inactive
Activity [6]: 4.68%
Activity [7]: Active
Activity [8]: 66.46%
Activity [9]: 73%
Activity [10]: Active
Activity [11]: 1.97%
Activity [12]: 75.55%
Activity [13]: 2.44%
Activity [14]: tde
Activity [15]: 82.5%
inhibition [16]: tde
Activity [17]: 9.26%
Activity [18]: inactive
Activity [19]: 11.32%
Activity [20]: 3.51%
Activity [21]: 1.94%
Activity [22]: 4%
Activity [23]: 8.38%
